Screening data as filed in PubChem.
UPR CHOP act = activators of apoptotic CHOP UPR arm, primary screen, cell-based, CHO-CHOP luciferase reporter, luminescence, uHTS. UPR activation; percent of tunicamycin response over DMSO baseline. activation, % at 10 µM. 0.34% of 330,000 active;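 active = at 10 µM dose, activation of 40% or more, normalized to positive control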
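Test system: CHO CHOP reporter cells. Input: 500 CHO-CHOP cells per well. Medium: F12 with 10% FBS. Technique: luciferase luminescence. Measure: percent activation relative to tunicamycin control. Dosing: 10 µM compound, 0.5% DMSO. Timing: 16-18 h cell attachment, then 6 h compound exposure, 37 °C.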
CHOP inh = inhibitors of CHOP promoter induction, primary screen, cell-based, unfolded protein response, luciferase reporter | CHO-K1 CHOP-promoter luciferase, tunicamycin-induced, 15-18 h | inhibition, % at 10 µM | 3.8% of 220,000 active;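 active = compounds that reduced the stress-induced luciferase reporter signal by more than about 70% of percent inhibition, limit read from the data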
UPR XBP1 act = activators of adaptive XBP1 UPR arm, primary screen, cell-based, CHO-XBP1 luciferase reporter, luminescence, uHTS. IRE1-XBP1 UPR activation; percent of tunicamycin response, DMSO as zero. activation, % at 20 µM. 0.33% of 330,000 active;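 active = versus positive control, 20 µM dose yields 30% or more activation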
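Material: CHO-XBP1 cells stably carrying IRE1-XBP1-driven luciferase reporter | Medium: F12 with 10% serum | Compound dosing: 20 µM single concentration, DMSO 1% | Incubation: Overnight seeding at 37 °C, 6 h compound treatment at 37 °C | Detection: Steady-Glo luminescence read | Read-out basis: % activation of reporter signal versus tunicamycin and DMSO controls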
Dynein cargo inh = inhibitors of GR-EGFP nuclear translocation, primary screen, dynein cargo transport inhibitor project, imaging, high-content, 3617.4 mouse cells; 0.47% of 220,000 active; z-score, hits read low; test concentration mostly 20 µM; stimulated with dexamethasone, 1 µM; hits give low values;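 active = plate z-score of nuclear minus cytoplasmic receptor signal below a set negative limit, without overly bright fluorescence or cell loss, cut at about -3.5 in these data, passing the limit was not always enough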;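 note: z-score of nuclear minus cytoplasmic ring GR-EGFP intensity difference per well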
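Buffer or medium: tet-free, stripped-serum medium; Also added: dexamethasone, 1.0 µM final; Technique: high-content fluorescence imaging after fixation; Times: 48 h induction, 1 h compound, 30 min dex at 37 °C; Read-out: per-cell GR-EGFP intensity, nucleus versus surrounding cytoplasmic ring, well-averaged.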
Beta2AR agonist = beta2AR agonists driving receptor internalization, primary screen, cell-based, FAP fluorogen, flow cytometry | AID 504454, 2011 | Am2.2-beta2AR cells | response, % (test concentration not listed) | Beta-2 adrenergic receptor (Homo sapiens), P07550 | 0.43% of 340,000 active;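 active = response above a set limit, near 3 SD of response in nonfluorescent compounds, cut at about 42% in these data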
Target sequence (P07550 whole entry, looked up): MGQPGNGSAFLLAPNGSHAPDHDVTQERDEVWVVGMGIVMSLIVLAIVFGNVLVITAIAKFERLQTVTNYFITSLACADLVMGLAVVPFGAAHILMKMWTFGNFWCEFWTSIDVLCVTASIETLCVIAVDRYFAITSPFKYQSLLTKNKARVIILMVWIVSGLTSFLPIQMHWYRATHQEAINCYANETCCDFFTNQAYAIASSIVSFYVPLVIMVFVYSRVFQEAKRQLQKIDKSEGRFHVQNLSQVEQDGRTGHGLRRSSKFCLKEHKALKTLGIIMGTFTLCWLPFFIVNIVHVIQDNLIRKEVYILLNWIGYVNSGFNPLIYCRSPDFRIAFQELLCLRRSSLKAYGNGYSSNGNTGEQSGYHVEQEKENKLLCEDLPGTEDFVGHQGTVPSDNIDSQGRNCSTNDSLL
p-CIP stab down = p/CIP-EGFP fusion destabilizers, primary screen, fluorescence, F442A cells. 0.01% of 290,000 active. Q05BA5. 16 h. decrease of EGFP signal, % at 10 µM;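 active = EGFP signal decrease of at least 30% at 10 µM or well 3 SD below plate mean, unless failing retest; inactive = the rest, including hits failing retest or dose response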
Large screens that a line does not name were inactive. This is one part of a sample in which hits are shown more often than they occur.

COc1ccc(-n2nnnc2S(=O)(=O)Cc2ccc(C(=O)O)cc2)cc1	none
O=C(COc1ccccc1)Nc1nnc(-c2ccc(Cl)cc2)o1	none (no result: CHOP inh, Dynein cargo inh)
Cc1ccc(NC(=S)NNC(=S)Nc2ccc(C)cc2)cc1	none (no result: UPR CHOP act, CHOP inh, UPR XBP1 act, Dynein cargo inh, p-CIP stab down)
CCCOC(=O)c1ccc(Oc2c(-c3ccc(OC)cc3O)n[nH]c2C)cc1	CHOP inh 91
Fc1cccc(CCN2CCNC[C@@H]2Cc2ccccc2)c1	none (no result: CHOP inh, Dynein cargo inh, p-CIP stab down)
Cc1ccc(S(=O)(=O)NCCC(=O)Nc2ccc(Cl)c(Cl)c2)cc1	CHOP inh 83
Cc1ccc(-c2nnc(Nc3ccccc3)o2)cc1	CHOP inh 84
O=C(N1CCOCC1)N1CCN(S(=O)(=O)N2CCOCC2)CC1	none
COc1ccc(-c2cc(CCCC(=O)NCc3ccccn3)no2)cc1	none
CCN(CC)CC(=O)Nc1cccc2c1C(=O)c1ccccc1C2=O	CHOP inh 77
OCc1cn(-c2ccccc2)nc1-c1ccc(-c2nn(-c3ccccc3)cc2CO)cc1	CHOP inh 88
O=C(O)Cc1cn(Cc2ccc(F)cc2)c2ccccc12	UPR CHOP act 47
O=C(CCN1C(=O)/C(=C\C=C\c2ccccc2)SC1=S)Nc1ccccc1C(=O)O	none (no result: CHOP inh, Dynein cargo inh)
O=c1cc(-c2ccc(O)c(O)c2)oc2cc(O)c(C3OC(CO)C(O)C(O)C3O)c(O)c12 (stereo unspecified)	none
COc1ccccc1C(=O)NCCC(=O)Nc1ncccc1C	none (no result: CHOP inh, Dynein cargo inh)
COc1ccc2nc(SCC(=O)Nc3ccccc3C)[nH]c2c1	none
COc1cccc(/C=N/NC(=O)c2cc3c(OC)cccc3[nH]2)c1OC	none
O=C(CN1CCC(n2nnc3cc(C(F)(F)F)ccc32)CC1)Nc1ccc2c(c1)CCC2	CHOP inh 78
Cc1cc(NC(=O)Cn2nc(-c3ccccc3F)ccc2=O)ccc1-n1cnnn1	CHOP inh 72
CCCn1c(=O)c(C(=O)N/N=C/c2ccc(F)cc2)c(O)c2ccccc21	none
COc1ccccc1CN1CC(C(=O)NCc2cccnc2)CC1=O (stereo unspecified)	none
CCN(c1ccccc1)S(=O)(=O)c1ccc(NC(=O)c2nc(S(C)(=O)=O)ncc2Cl)cc1	Beta2AR agonist 104 (no result: CHOP inh, Dynein cargo inh)
C=CCc1cc(/C=N/NC(=O)CSc2nnc(CCCc3ccc(OC)cc3)o2)cc(OC)c1O	CHOP inh 77.8
O=C(OCC(=O)c1ccc[nH]1)c1ccc(F)c(S(=O)(=O)N2CCOCC2)c1	none (no result: CHOP inh, Dynein cargo inh, p-CIP stab down)
Cn1c(CC(=O)Nc2ccccc2C(F)(F)F)c(Sc2ccccc2)c2ccccc21	CHOP inh 76
CC(C(=O)O/N=C(\N)c1ccccn1)c1ccc([N+](=O)[O-])cc1 (stereo unspecified)	none (no result: CHOP inh, Dynein cargo inh)
C[C@@]12C(=O)OC(=O)[C@]1(C)C1CCC2O1	UPR CHOP act 101, Beta2AR agonist 81 (no result: CHOP inh, Dynein cargo inh, p-CIP stab down)
Cc1ccc(C(NC(=O)NC(C)c2ccccc2)C(Cl)(Cl)Cl)cc1F (stereo unspecified)	CHOP inh 87
N/C(=N\OC(=O)c1ccccc1)c1ccccn1	CHOP inh 86
CCCCCCC(=O)NNC(=O)c1c(O)c2ccccc2n(CCC)c1=O	CHOP inh 76
COc1ccc(C(=O)Nc2nnc(-c3cccs3)s2)cc1	CHOP inh 70
CC1CCc2c(sc(NC(=S)NC(=O)c3ccccc3)c2C#N)C1 (stereo unspecified)	CHOP inh 71
